Data on one molecule can be found in ChEMBL document CHEMBL3763127, “Design, synthesis and biological evaluation of novel asperphenamate derivatives” (Eur J Med Chem, 2016).

The test system of assay [1] is Bel-7402. As to the kind of experiment: Induction of cell cycle arrest in human Bel7402 cells assessed as accumulation at G2/M phase at 20 uM after 72 hrs by PI staining-based flow cytometric analysis (reference value: 22.26%). It is filed as functional. A general note: A flow cytometer gives signals particle by particle.
Assay [2] deals with MCF7. The assay is described as follows: Induction of apoptosis in human MCF7 cells assessed as accumulation at subG1 phase at 10 uM after 48 hrs by PI staining-based flow cytometric analysis (reference value: 2.98%). Format: functional.
The test system of assay [3] is HeLa. The assay is described as follows: Induction of cell cycle arrest in human HeLa cells assessed as accumulation at G2/M phase at 20 uM after 72 hrs by PI staining-based flow cytometric analysis (reference value: 25.44%). It is filed as functional.
For assay [4], the system named is Bel-7402. As to the kind of experiment: Induction of apoptosis in human Bel7402 cells assessed as accumulation at subG1 phase at 20 uM after 48 hrs by PI staining-based flow cytometric analysis (reference value: 2.87%). Format: functional.
Assay [5] deals with MCF7. The assay is described as follows: Induction of cell cycle arrest in human MCF7 cells assessed as accumulation at S phase at 10 uM after 48 hrs by PI staining-based flow cytometric analysis (reference value: 27.09%). It is filed as functional.
Assay [6] relates to MCF7. The assay is described as follows: Induction of cell cycle arrest in human MCF7 cells assessed as accumulation at G2/M phase at 10 uM after 48 hrs by PI staining-based flow cytometric analysis (reference value: 19.85%). Format: functional.
Assay [7] concerns Bel-7402. As to the kind of experiment: Induction of autophagy in human Bel7402 cells assessed as increase in autophagosome formation at 20 and 40 uM after 72 hrs by AO staining-based fluorescence microscopic analysis. It is filed as functional, cell-based. Put shortly: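 Cells in RPMI 1640/10% FBS were exposed to compound or 0.1% DMSO for 72 h: MCF-7 at 5 and 10 µM, HeLa and BEL-7402 at 20 and 40 µM. They were incubated with […] acridine orange for 15 min, washed with PBS, and acidic vesicles were imaged by inverted fluorescence microscopy.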

In assay [8] the test system is MCF7. The assay is described as follows: Induction of autophagy in human MCF7 cells at 10 uM after 72 hrs by MDC staining-based flow cytometric analysis (reference value: 2.54%). It is filed as functional.
The subject of assay [9] is Bel-7402. As to the kind of experiment: Induction of cell cycle arrest in human Bel7402 cells assessed as accumulation at S phase at 20 uM after 48 hrs by PI staining-based flow cytometric analysis (reference value: 25.01%). It is filed as functional.
For assay [10], the system named is MCF7. The assay is described as follows: Induction of autophagy in human MCF7 cells at 5 uM after 72 hrs by MDC staining-based flow cytometric analysis (reference value: 2.54%). It is filed as functional.
Assay [11] relates to Bel-7402. The assay is described as follows: Induction of cell cycle arrest in human Bel7402 cells assessed as accumulation at G0/G1 phase at 20 uM after 48 hrs by PI staining-based flow cytometric analysis (reference value: 49.44%). It is filed as functional.
For assay [12], the system named is HeLa. As to the kind of experiment: Induction of apoptosis in human HeLa cells assessed as accumulation at subG1 phase at 20 uM after 48 hrs by PI staining-based flow cytometric analysis (reference value: 2.89%). Format: functional.
The subject of assay [13] is Bel-7402. The assay is described as follows: Induction of autophagy in human Bel7402 cells assessed as autophagic cell formation at 20 uM after 72 hrs by MDC staining-based flow cytometric analysis (reference value: 3.94%). It is filed as functional.
In assay [14] the test system is HeLa. As to the kind of experiment: Induction of autophagy in human HeLa cells assessed as autophagic cell formation at 40 uM after 72 hrs by MDC staining-based flow cytometric analysis (reference value: 1.92%). Format: functional.
Assay [15] relates to HeLa. As to the kind of experiment: Induction of autophagy in human HeLa cells assessed as increase in LC3-2 level at 20 and 40 uM after 48 hrs by Western blot analysis. Format: functional, cell-based. Put shortly: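 Cells were treated with or without compound for 48 h: MCF-7 at 5 and 10 µM, HeLa and BEL-7402 at 20 and 40 µM. Total protein (10 µg) in SDS sample buffer (pH 6.8) was run on 8–15% SDS-PAGE and transferred to PVDF. LC3-I/LC3-II were probed with HRP secondary antibody and ECL detection. The assay was repeated at least three times.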
For orientation: A western blot detects proteins with antibodies after separation by electrophoresis.

Calls of active or inactive are those of the source. The rule behind the calls is not given here.

Regarding `Cc1ccc(S(=O)(=O)N[C@H](Cc2ccccc2)C(=O)OC[C@H](Cc2ccccc2)NC(=O)c2ccccc2)cc1`, the Activity was 22.61% in the assay with Bel-7402 [1]; 3.22% in the assay on MCF7 [2]; 21.52% with HeLa [3]; 3.01% in the assay on Bel-7402 [4]; 28.07% in the assay on MCF7 [5]; 20.05% in the assay with MCF7 [6]. For the same molecule, the Activity amounted to 56.08% with MCF7 [8]; 26.01% in the assay with Bel-7402 [9]; 40.31% with MCF7 [10]; 47.63% in the assay on Bel-7402 [11]; 2.12% in the assay on HeLa [12]; 23.66% in the assay with Bel-7402 [13]. The Activity in the assay on HeLa [14] came out at 49.37%. In addition, the outcome in the assay on Bel-7402 [7] and with HeLa [15] was Active.
